Source: PubChem
SKKanGAS inh = blocks kanamycin growth of S. pyogenes SKKanGAS strain. BacTiter-Glo, 6 h. inhibition, % at 7.5 µM. 300,000 compounds, 1.3% hits. AID 1662;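 active = mean replicate score, as percent of positive control median, at least 50; inconclusive = mean below 50 but one replicate at or above 50; inactive = mean and every replicate below 50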;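 also: strain carries kanamycin resistance gene driven by streptokinase promoter and grows in 40 µg/ml kanamycin; loss of luminescence reflects streptokinase promoter inhibition or plain growth inhibition; 0% = median of DMSO wells and 100% = positive control at its reference dose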
Mdm2 MdmX PPI = inhibitors of human Mdm2/MdmX interaction. SaOS-2 split-luciferase Mdm2/MdmX complementation, luminescence. inhibition, % at 8 µM. 330,000 compounds, 3% hits. AID 485346;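 active = inhibition of at least 50% at 8 µM in the primary screen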
Target sequence (O15151 whole entry, looked up): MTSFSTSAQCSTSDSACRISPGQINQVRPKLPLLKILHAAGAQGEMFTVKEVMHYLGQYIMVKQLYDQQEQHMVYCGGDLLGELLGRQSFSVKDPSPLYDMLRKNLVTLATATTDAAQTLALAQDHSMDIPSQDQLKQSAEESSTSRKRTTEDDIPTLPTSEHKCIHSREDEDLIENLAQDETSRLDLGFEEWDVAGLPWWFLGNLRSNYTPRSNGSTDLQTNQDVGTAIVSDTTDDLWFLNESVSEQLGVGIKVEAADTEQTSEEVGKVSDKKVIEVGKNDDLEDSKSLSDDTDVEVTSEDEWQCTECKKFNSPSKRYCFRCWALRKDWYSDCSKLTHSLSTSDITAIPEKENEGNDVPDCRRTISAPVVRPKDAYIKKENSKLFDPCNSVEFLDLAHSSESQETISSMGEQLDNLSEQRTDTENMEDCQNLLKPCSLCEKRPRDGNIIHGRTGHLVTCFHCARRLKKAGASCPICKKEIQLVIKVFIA
Target sequence (Q00987 whole entry, looked up): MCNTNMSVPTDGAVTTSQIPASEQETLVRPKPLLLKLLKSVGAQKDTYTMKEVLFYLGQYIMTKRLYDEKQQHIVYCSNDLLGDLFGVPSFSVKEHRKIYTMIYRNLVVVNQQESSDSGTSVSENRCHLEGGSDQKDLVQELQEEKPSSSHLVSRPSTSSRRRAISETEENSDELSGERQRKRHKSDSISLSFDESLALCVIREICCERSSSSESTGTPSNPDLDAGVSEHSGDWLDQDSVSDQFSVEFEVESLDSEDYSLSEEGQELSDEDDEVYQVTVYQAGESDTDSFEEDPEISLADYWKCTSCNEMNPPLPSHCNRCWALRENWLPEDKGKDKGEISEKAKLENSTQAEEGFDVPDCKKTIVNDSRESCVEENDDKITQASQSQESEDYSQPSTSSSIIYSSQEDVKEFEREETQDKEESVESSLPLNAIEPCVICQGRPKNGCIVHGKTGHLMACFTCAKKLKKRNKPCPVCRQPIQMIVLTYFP
aSyn 5UTR inh = MLPCN primary screen, SNCA 5' untranslated region; inhibition, % (tested at 7.5 µM); 300,000 compounds, 0.82% hits; alpha-synuclein 5'UTR reporter, inhibitor activity; in the data active = inhibition above about 60%; inconclusive = no clear call, values can overlap the other calls;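 also: H4 neuroglioblastoma cells stably carrying SNCA 5'UTR luciferase fusion; 0% = DMSO wells and 100% = positive control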
CSC inhib = blocks cancer stem cells; cancer stem cell-like cells viability, luminescence; 300,000 compounds, 1.1% hits; inhibition, % at 7.5 µM; in the data active = inhibition above about 75%; inconclusive = no clear call, values can overlap the other calls; tested in HMLE shEcad cells
T cruzi repl = T. cruzi replication inhibition | 300,000 compounds, 1.4% hits | T. cruzi beta-gal in NIH3T3, luminescence, 90 h | inhibition, % (test concentration not listed);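 active = mean inhibition across valid replicates above about 55%, limit read from the data; inconclusive = mean below that limit but half or more replicates reach it; inactive = mean below it, under half of replicates reach it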;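 also: signal also drops with host cell toxicity which is not excluded here; 0% = plate median of DMSO wells and 100% = zero luminescence signal; higher percent means less beta-gal luminescence so fewer parasites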
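Incubation – ≥90 h infection period, 3 h prior cell attachment · System – NIH/3T3 fibroblasts plus reporter T. cruzi · Doses – compound pinned at 50 nL/well, DMSO · Read-out basis – percent inhibition of parasite-derived β-gal signal · Signal – luminescent β-galactosidase signal after 60 min lysis · Also added – 5000 T. cruzi trypomastigotes/well · Medium – Low-serum DMEM with 2% FBS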
Mdm2-MdmX conf = confirmation of human Mdm2/MdmX interaction inhibitors | shares compounds with Mdm2 MdmX PPI | Mdm2-MdmX binding, luminescent assay | inhibition, % at 8 µM | 10,000 compounds, 55% hits | AID 489028; in the data active = inhibition above about 40%
Full FLuc ctr = inhibits full-length luciferase, flagging false Mdm2/MdmX hits. SaOS-2 full-length luciferase counterscreen, luminescence. inhibition, % at 8 µM. 6,200 compounds, 77% hits. shares compounds with Mdm2 MdmX PPI;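 active = mean inhibition at 8 µM reaching about 37%, which flags the compound as non-specific, limit read from the data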;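 also: p53-null SaOS-2 cells with luciferase driven by a doxycycline-inducible promoter; compound on cells about two nights before reading with doxycycline added after day one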
* marks the source's active call; other numbers are inactive results. The list is not random: actives were taken first. Their share in the collection is about 5.4%.

How did COc1ccc(CCCC(=O)NCc2ccccc2)cc1C do in these assays?
SKKanGAS inh: -4.6; Mdm2 MdmX PPI: 53.3*; aSyn 5UTR inh: 17.1; CSC inhib: 48.2; T cruzi repl: -0.5; Mdm2-MdmX conf: 48.1*; Full FLuc ctr: 71.5*

How did OCCC1CN(Cc2nc3c(s2)CCCC3)CCN1Cc1ccsc1 (stereo unspecified) do in these assays?
SKKanGAS inh: -0.1; Mdm2 MdmX PPI: -9.8; aSyn 5UTR inh: -8.3; CSC inhib: -6.9; T cruzi repl: 4.0

How did CCOC(=O)N1C2=NC(C(=O)OC)=C(C(=O)OC)[C@@H]3N(C)c4ccc(OC)cc4[C@]23C[C@H]1C(=O)OC do in these assays?
SKKanGAS inh: 0.7; Mdm2 MdmX PPI: -3.7; aSyn 5UTR inh: -6.7; CSC inhib: 0.6; T cruzi repl: -11.5

Results for c1cc2c3c(cccc3c1)NC1(CCC3(CC1)Nc1cccc4cccc(c14)N3)N2 ?
SKKanGAS inh: 26.9; Mdm2 MdmX PPI: 72.2*; aSyn 5UTR inh: 55.8; CSC inhib: 10.6; T cruzi repl: 59.1*; Mdm2-MdmX conf: 20.6

What do the screens show for `COc1ccc(-n2c(COc3cccc4ccccc34)nnc2SCC(=O)NCc2ccco2)cc1`?
SKKanGAS inh: 18.4; Mdm2 MdmX PPI: 24.1; aSyn 5UTR inh: -11.6; CSC inhib: 28.4; T cruzi repl: 18.5

How did Nc1nc(CCl)nc(N(c2ccccc2)c2ccccc2)n1 do in these assays?
SKKanGAS inh: -2.5; Mdm2 MdmX PPI: 93.9*; aSyn 5UTR inh: 7.6; CSC inhib: 2.9; T cruzi repl: 36.8; Mdm2-MdmX conf: 94.7*; Full FLuc ctr: 38.2*

How did O=C(c1ccc(S(=O)(=O)Cc2ccccc2Cl)c([N+](=O)[O-])c1)N1CCN(c2ccccn2)CC1 do in these assays?
SKKanGAS inh: -2.5; Mdm2 MdmX PPI: 75.1*; aSyn 5UTR inh: -47.2; CSC inhib: 37.2; T cruzi repl: -24.4; Mdm2-MdmX conf: 64.0*; Full FLuc ctr: 38.6*

What do the screens show for `COc1ccccc1-c1cn[nH]c1-c1ccc(O)cc1O`?
SKKanGAS inh: -2.6; Mdm2 MdmX PPI: 1.2; aSyn 5UTR inh: -19.0; CSC inhib: -14.6; T cruzi repl: 9.8

Results for O=C(N/N=C/c1ccccc1O)c1cccc(C(F)(F)F)c1 ?
SKKanGAS inh: 17.1; Mdm2 MdmX PPI: 69.0*; aSyn 5UTR inh: 82.4*; CSC inhib: 77.8*; T cruzi repl: -18.2; Mdm2-MdmX conf: 73.0*; Full FLuc ctr: 35.8

Results for N#C/C(=C\c1ccc(Cl)c([N+](=O)[O-])c1)c1ccccn1 ?
SKKanGAS inh: -2.2; Mdm2 MdmX PPI: 87.0*; aSyn 5UTR inh: -41.1; CSC inhib: 0.3; T cruzi repl: 25.9; Mdm2-MdmX conf: 26.8

Results for O=C(COc1ccc(-c2ccccc2)cc1)NNC(=O)NC1CCCCC1 ?
SKKanGAS inh: -6.5; Mdm2 MdmX PPI: 13.4; aSyn 5UTR inh: -33.4; CSC inhib: -12.7; T cruzi repl: -2.6

What do the screens show for `COc1c(Br)cc(Br)cc1/C=N/NC(=O)c1cccnc1`?
SKKanGAS inh: -1.6; Mdm2 MdmX PPI: 39.0; aSyn 5UTR inh: -5.8; CSC inhib: -2.9; T cruzi repl: -11.4

What do the screens show for `C/C(CC(=O)Nc1ccccc1F)=N\NC(=O)Cc1ccc(Cl)cc1`?
SKKanGAS inh: -11.2; Mdm2 MdmX PPI: -8.0; aSyn 5UTR inh: -19.1; T cruzi repl: -0.5

What do the screens show for `CCOC(=O)c1cnc(-n2nc(C)cc2C)nc1Oc1ccc(C(=O)OC)cc1`?
SKKanGAS inh: -5.4; Mdm2 MdmX PPI: 4.2; aSyn 5UTR inh: -8.4; CSC inhib: -3.0; T cruzi repl: 17.5

How did Clc1ccc2oc3c(Cl)ncnc3c2c1 do in these assays?
SKKanGAS inh: 3.9; Mdm2 MdmX PPI: 71.1*; aSyn 5UTR inh: 53.7; CSC inhib: -2.6; T cruzi repl: -60.7; Mdm2-MdmX conf: 4.3

Results for O=C(COc1ccc(Cl)cc1Cl)NN=C1c2ccccc2-c2ccccc21 ?
SKKanGAS inh: 14.9; Mdm2 MdmX PPI: 81.9*; aSyn 5UTR inh: -16.3; CSC inhib: 3.1; T cruzi repl: 0.3; Mdm2-MdmX conf: 20.1

How did COc1ccc(-c2nnc(SCc3nc4ccccc4c(=O)[nH]3)o2)cc1 do in these assays?
SKKanGAS inh: -1.4; Mdm2 MdmX PPI: 73.1*; aSyn 5UTR inh: -69.7; CSC inhib: -11.0; T cruzi repl: 0.6; Mdm2-MdmX conf: 57.9*; Full FLuc ctr: 105.4*

Results for CCN(CC(=O)Nc1ccc(NC(C)=O)cc1)C(=O)CCCOc1ccc(C(C)(C)C)cc1 ?
SKKanGAS inh: 2.0; Mdm2 MdmX PPI: 15.5; aSyn 5UTR inh: -22.9; CSC inhib: 29.4; T cruzi repl: -8.5

What do the screens show for `CCOc1ccc(C(=O)Nc2ccc3nc(N4CCN(CC)CC4)cc(C)c3c2)cc1`?
SKKanGAS inh: -4.6; Mdm2 MdmX PPI: 55.2*; aSyn 5UTR inh: 66.5*; CSC inhib: 44.9; T cruzi repl: 50.5; Mdm2-MdmX conf: 37.7; Full FLuc ctr: 59.5*

How did CC1CCN(C(=O)c2cc3nc(-c4ccccc4)cc(-c4ccccc4)n3n2)CC1 do in these assays?
SKKanGAS inh: 14.4; Mdm2 MdmX PPI: 44.2; aSyn 5UTR inh: 42.6; CSC inhib: 35.0; T cruzi repl: 42.3

How did COc1ccc(N(C)S(=O)(=O)c2cccc(C(=O)OCC(=O)c3c(N)n(C)c(=O)n(C)c3=O)c2)cc1 do in these assays?
Mdm2 MdmX PPI: 18.5; CSC inhib: -14.0

What do the screens show for `Cc1ccc(C(C)NC(=O)c2ccco2)cc1C` (stereo unspecified)?
SKKanGAS inh: -1.8; Mdm2 MdmX PPI: 12.8; aSyn 5UTR inh: -3.5; T cruzi repl: -0.5

Results for Cc1ccc(Cl)cc1N1CCN(C(=O)Cc2csc(Nc3nc(=S)[nH]c4ccccc34)n2)CC1 ?
SKKanGAS inh: 10.2; Mdm2 MdmX PPI: 55.3*; aSyn 5UTR inh: 5.8; CSC inhib: 10.0; T cruzi repl: 34.3; Mdm2-MdmX conf: 9.1

Results for O=C(N/N=C/c1cccc([N+](=O)[O-])c1)c1cc(-c2ccc3c(c2)OCO3)n[nH]1 ?
SKKanGAS inh: -13.0; Mdm2 MdmX PPI: 52.4*; aSyn 5UTR inh: -14.7; CSC inhib: 10.8; T cruzi repl: 15.3; Mdm2-MdmX conf: 31.6

Results for Cc1ccc(OCCN2C(=O)NC3(CCc4ccccc4C3)C2=O)cc1 (stereo unspecified) ?
SKKanGAS inh: -7.4; Mdm2 MdmX PPI: -3.1; aSyn 5UTR inh: 8.6; CSC inhib: -10.1; T cruzi repl: 7.5

What do the screens show for `CC(SCC(=O)Nc1ccc(F)cc1)c1nc2ccccc2c(=O)[nH]1` (stereo unspecified)?
SKKanGAS inh: -5.5; Mdm2 MdmX PPI: -2.9; aSyn 5UTR inh: 15.0; CSC inhib: -2.9; T cruzi repl: -0.9

Results for CCN1C(=O)[C@H]2[C@@H](c3ccc(-c4ccc(Cl)c(Cl)c4)cc3)N3CCCC[C@@]3(C(=O)OC)[C@H]2C1=O ?
SKKanGAS inh: 7.8; Mdm2 MdmX PPI: 65.6*; aSyn 5UTR inh: -25.5; CSC inhib: 42.6; T cruzi repl: -3.4; Mdm2-MdmX conf: 23.9
